Bioassay records (PubChem BioAssay)
Most compounds without a hit are left out; they make up all but 4.1% or so of the library.
SMARCA2 activ = activators of SMARCA2 function; MG213 cells, MMTV-luciferase reporter, dexamethasone, overnight; 1% of 370,000 active; activation, % at 9.1 µM; AID 652017; in the data active = activation above about 7.8%;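 note: 0% = vehicle wells and 100% = reference activator wells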
Tb MetRS inh = Trypanosoma brucei MetRS inhibition; purified T. brucei MetRS, ATP depletion, Kinase-Glo luminescence; inhibition, % at 11.9 µM; 0.4% of 360,000 active; AID 624268;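 active = inhibition above a per-plate cutoff of the control wells' mean inhibition plus 3 SD, cut at about 5.5% in these data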;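 note: 0% = DMSO wells median and 100% = median of wells with control inhibitor compound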
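Dosing: 11.9 µM single point; system: parasite MetRS enzyme; technique: luminescence of leftover ATP; times: 15 min enzyme-compound preincubation, 2 h reaction, 10 min detection, 25 °C; replicates: each compound tested once; read-out basis: percent inhibition relative to median high and low control wells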
H9c2 TAG inh = triacylglycerol accumulation inhibition. H9c2 cells, Nile Red lipid (TAG) fluorescence; cells loaded with 200 µM oleic acid. inhibition, % at 12.5 µM. 0.66% of 230,000 active. AID 651582;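 active = pattern-corrected inhibition of lipid staining of at least 50% with the nuclear-stain viability signal not falling by more than 50%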;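 note: 0% = DMSO wells and 100% = triacsin C control wells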
AHR act = activates the human aryl hydrocarbon receptor; 2.5% of 320,000 active; activation, % at 5 µM; AHR-responsive luciferase reporter cells, luminescence; P35869; in the data active = activation above about 47%;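 note: 0% = vehicle wells and 100% = reference agonist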
Target sequence (P35869 whole entry, looked up): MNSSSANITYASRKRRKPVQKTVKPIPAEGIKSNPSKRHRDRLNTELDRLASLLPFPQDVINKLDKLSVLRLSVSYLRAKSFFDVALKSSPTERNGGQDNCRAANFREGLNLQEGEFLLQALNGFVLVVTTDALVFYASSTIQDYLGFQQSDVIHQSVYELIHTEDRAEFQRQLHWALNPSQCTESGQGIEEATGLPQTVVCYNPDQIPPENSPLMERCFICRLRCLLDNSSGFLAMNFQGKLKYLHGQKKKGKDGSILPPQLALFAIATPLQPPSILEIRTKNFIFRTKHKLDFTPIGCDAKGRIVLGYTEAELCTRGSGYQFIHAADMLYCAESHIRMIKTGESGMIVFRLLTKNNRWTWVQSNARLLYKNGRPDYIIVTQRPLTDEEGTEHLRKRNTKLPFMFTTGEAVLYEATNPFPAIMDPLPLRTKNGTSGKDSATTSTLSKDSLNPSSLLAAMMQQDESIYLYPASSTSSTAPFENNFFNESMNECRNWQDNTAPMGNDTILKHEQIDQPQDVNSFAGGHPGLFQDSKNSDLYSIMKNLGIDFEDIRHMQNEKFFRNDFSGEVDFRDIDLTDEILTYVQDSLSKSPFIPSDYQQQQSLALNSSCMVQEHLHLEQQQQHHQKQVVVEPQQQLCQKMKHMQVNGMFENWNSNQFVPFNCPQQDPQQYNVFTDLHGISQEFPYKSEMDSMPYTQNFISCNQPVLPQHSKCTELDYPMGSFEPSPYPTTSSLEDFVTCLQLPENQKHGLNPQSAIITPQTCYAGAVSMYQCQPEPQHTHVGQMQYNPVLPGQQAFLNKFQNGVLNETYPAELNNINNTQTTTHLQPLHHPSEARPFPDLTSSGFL
Efflux pump mplx = antifungal efflux pump inhibition, Nile Red retention; 0.44% of 330,000 active; AID 485275; inhibition, % at 10 µM; S. cerevisiae Candida pump triplex;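 active = plate passing quality check with inhibition over a set limit, or well fluorescence over plate mean plus 4 SD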;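 note: Nile Red retained in pooled yeast measured as flow cytometry median fluorescence; 0% = buffer negative control and 100% = Enniatin B positive control; higher means more Nile Red kept so more efflux inhibition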
H9c2 TAG conf = triacylglycerol accumulation inhibition, confirmation. H9c2 lipid accumulation, Nile Red fluorescence; cells loaded with 200 µM oleic acid. inhibition, % at 12.5 µM. AID 651629. 71% of 990 active. shares compounds with H9c2 TAG inh;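 active = mean inhibition across replicates of 40% or more; inactive = mean inhibition below 40%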;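 note: plate controls were DMSO only wells for no effect and Triacsin C treated wells for full effect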
* = called active by the depositor; nt = no result given.

SMILES	SMARCA2 activ	Tb MetRS inh	H9c2 TAG inh	AHR act	Efflux pump mplx	H9c2 TAG conf
O=C1N=c2ccccc2=C1c1sc(=O)[nH]c1O	-2	0	9	10	0	nt
C=CCN(C(=O)CCC(=O)Nc1cc(C)on1)C(C(=O)NC(C)(C)C)c1cccc(OC)c1OC (stereo not drawn)	0	0	-1	-1	0	nt
CCc1c(C)nc2cc(-c3ccccc3)[nH]n2c1=O	1	-1	nt	45	0	nt
O=C(Nc1ccccc1)c1nc[nH]c1C(=O)NCCCCCCNC(=O)c1[nH]cnc1C(=O)Nc1ccccc1	-1	0	65*	23	0	73*
O=C(C1CCCN1S(=O)(=O)c1ccc([N+](=O)[O-])cc1)N1CCc2ccccc2C1 (stereo not drawn)	3	nt	nt	nt	nt	nt
Cc1cc(N/N=C/c2cccc(Cl)c2)nc(-n2nc(C)cc2C)n1	2	-1	53*	13	0	41*
Clc1ccc(-c2csc(NNC3=NCCCCC3)n2)cc1	1	-2	148*	13	0	132*
O=C(Nc1ccc(NC(=O)c2ccco2)nc1)c1cccc(F)c1	1	-1	nt	-3	0	nt
C=CCCC(=O)N(Cc1ccccc1)c1ccccc1C(=O)Nc1cc(OC)ccc1OC	-5	nt	nt	nt	nt	nt
CC(C)CN(C#N)c1nc(N2CCOCC2)nc(N2CCOCC2)n1	-1	-1	62*	1	0	45*
NC(CCc1ccccc1)c1csc(NC(=O)NCCc2ccccc2)n1 (stereo not drawn)	-3	0	45	nt	nt	nt
Cn1c(=O)c2cc(NC(=S)NCc3ccccc3F)ccc2n1Cc1ccccc1	0	1	73	nt	nt	nt
COc1ccc(-n2nc(C(=O)Nc3ccc4c(c3)OCO4)c3c4ccccc4n(C)c3c2=O)cc1	-3	0	66*	10	0	44*
CCCSc1nc(SCC(=O)NCc2ccccc2)c2c3c(sc2n1)COC(C)(CC)C3 (stereo not drawn)	-1	0	63*	0	0	48*
O=C(O)CCNc1ccc(NCCC(=O)O)c2c1C(=O)c1ccccc1C2=O	-4	-3	nt	15	0	nt
COc1ccc(NC(=O)c2nc(C)c(C3(C)CC(c4ccccc4)=NO3)s2)cc1 (stereo not drawn)	-3	0	76*	10	0	94*
CN1N=C(N)c2cn(C3OC(COP(=O)(O)O)C(O)C3O)c3ncnc1c23 (stereo not drawn)	-2	0	52*	nt	nt	64*
CCOc1ccc(CCNC(=O)c2cc3sc(Cl)cc3n2C)cc1OCC	1	-1	60*	5	1	41*
Nc1nc2c(-c3ccc([N+](=O)[O-])cc3)nnn2c2ccccc12	-3	nt	nt	nt	nt	nt
c1ccc2c(c1)NC(c1ccncc1)n1c-2nc2ccccc21 (stereo not drawn)	6	-1	53*	70*	0	14
COc1cc([C@@H]2c3cc4c(cc3[C@H](O)[C@H]3COC(=O)[C@H]23)OCO4)cc(OC)c1OC	1	-2	50*	10	0	49*
CCCc1nc2oc3c(NCCN(C)C)ncnc3c2c2c1CCCC2	2	-1	58*	14	0	24
COC(=O)c1cccc(Nc2nc(-c3cccnc3)nc3ccccc23)c1	-3	0	32	18	0	nt
C[C@@H]1CN([C@@H](C)CO)C(=O)c2cccc(NC(=O)Nc3ccc(F)cc3)c2O[C@@H]1CN(C)Cc1ccc(Oc2ccccc2)cc1	-1	0	73*	0	0	81*
CCOC(=O)Cc1ccc(Nc2nc3cc(-c4sccc4C)sc3c(=O)n2C)cc1	-1	0	51*	nt	nt	71*
SMILES	SMARCA2 activ	Tb MetRS inh	H9c2 TAG inh	AHR act	Efflux pump mplx	H9c2 TAG conf
COC(=O)[C@]12C[C@H](CC(=O)NCc3cccc(C(F)(F)F)c3)C(=O)N(Cc3ccc(Cl)cc3Cl)C1=C[C@H](C(C)C)O[C@@H]2C1CC1	-2	nt	nt	nt	nt	nt
COCCN1C(=O)C2=C(C1=O)C1N(C)c3ccccc3[C@@]13C[C@@H](CO)N(C(C)=O)C3=N2 (stereo partly drawn)	-1	nt	nt	nt	nt	nt
CCOC(=O)C(C)Oc1cccc2c(=O)n(CC(=O)NCc3ccc4c(c3)OCO4)ccc12 (stereo not drawn)	1	-2	54*	1	0	55*
Cc1cc(Nc2ccc(C)c(Cl)c2)nc(N2CCOCC2)n1	-2	0	72*	14	0	41*
Nc1ccc2ccccc2c1N=Nc1ccccc1	7	0	56*	nt	nt	53*
Cn1cc(CN2CCC(C(=O)NC(c3ccc(F)cc3)c3ccc4ccccc4n3)CC2)c2ccccc21 (stereo not drawn)	-2	0	103*	nt	nt	98*
CN1Cc2nnn(Cc3ccccc3)c2-c2cc(N3CCCCC3)ccc2S1(=O)=O	8	nt	nt	nt	nt	nt
O=C(C1CCC1)N1CCc2cc(S(=O)(=O)NC3CCCC3)ccc21	-2	0	-18	7	0	nt
C=CCn1c(-c2ccc(C)cc2)nc2ccccc21	-2	-1	nt	24	1	nt
Cc1ccc(N(CCCCN2C(=O)c3ccccc3C2=O)C(=O)c2cccc([N+](=O)[O-])c2)cc1	-1	-1	nt	-2	0	nt
Cc1cc(N/N=C/c2cccc([N+](=O)[O-])c2)nc(-n2nc(C)cc2C)n1	6	-1	71*	13	0	16
CCC(=O)Nc1ccc2c(c1)C(=O)N(C)[C@@H]1CC[C@@H](CC(=O)NCCN3CCCCC3)O[C@H]1CO2	4	nt	nt	nt	nt	nt
Cc1ccccc1C(=O)Nc1ccccc1-n1cccc1	-5	-1	nt	5	0	nt
COc1ccc(-n2nc(C(=O)Nc3ccc(OC)c(OC)c3)c3c4ccccc4n(C)c3c2=O)cc1	-4	0	82*	19	0	29
CN1CCCC(n2nc(Cc3ccc(Cl)cc3)c3ccccc3c2=O)CC1 (stereo not drawn)	-5	-1	85*	-3	0	40*
CCc1c(C2(O)CCCCC2)[nH]c2cnccc12	0	0	51*	-2	0	13
c1ccc(-c2csc(NNC3=NCCCCC3)n2)cc1	2	-1	85*	14	0	108*
O=S(=O)(c1ccc(OCC(O)CNC23CC4CC(CC(C4)C2)C3)c(Cl)c1)N1CCOCC1 (stereo not drawn)	7.8*	0	59*	-1	0	31
Cc1cc(NC(=O)CCC(=O)N(Cc2cccs2)C(C(=O)NC2CCCC2)c2cccnc2)no1 (stereo not drawn)	6	-1	19	5	0	nt
